pIC50: −log10 of the molar value. “Also recorded” adds a separate entry of the source.
Legend:
[1] = tested on: panel of six different human tumor cell lines; assay: Antiproliferative activity, panel of six cell lines; type: cell-based; details: for pIC50: Homo sapiens, read-out: IC50 values, range against the cell lines; for antiproliferative activity (in words): six human tumor cell lines
How it was run: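 Cells in RPMI-1640 (Jurkat, HL-60, K562) or DMEM (MCF7, A549, HeLa) with 10% FBS and penicillin/streptomycin. 8 × 10^3 cells/well were preincubated 18 h, then exposed to a range of test compound concentrations in complete medium for 72 h at 37 °C, 5% CO2. Viability was read by MTT.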

[2] = tested on: PARP and Bcl-2 in Jurkat cells; assay: Western blot for PARP cleavage and Bcl-2 expression; type: cell-based, human; details: 50 nM; for PARP cleavage: 24 h
How it was run: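 Jurkat cells were treated with test compound for varying times, washed in cold PBS and lysed on ice for 30 min. Lysates were spun at 15000g, 4 °C, 10 min, and protein was measured by BCA. 20 µg protein per lane was run on 7.5–15% SDS–PAGE and blotted to PVDF. Blots were probed with rabbit anti-Bcl-2 or anti-PARP (1:1000, 2 h, RT), then HRP secondary, and developed by ECL. Blots were stripped and reprobed for β-actin as loading control.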

[3] = tested on: chick aortic vascular sprouts; assay: Chick aortic ring assay; type: cell-based; details: 30 min incubation
How it was run: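 Aortic arches from day 14 chick embryos were cut into cross-sectional slices and embedded in Matrigel with complete medium. Endothelial sprouts or channels formed over 24–48 h. Various concentrations of test compound were then added, and vascular channels were photographed before and 30 min after addition.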

[4] = tested on: Jurkat cells; assay: Mitochondrial ROS production; type: cell-based, human; details: up to 72 h, HE and H2DCFDA
How it was run: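 After different treatment times, cells are pelleted and resuspended in HBSS containing hydroethidine (2.5 µM) or H2DCFDA (0.1 µM). They are incubated for 30 min at 37 °C, spun and resuspended in HBSS. Fluorescence is recorded directly by flow cytometry, with excitation at 488 nm and emission at 585 nm (ethidium, from superoxide) or 530 nm (DCF, from peroxides).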

[5] = tested on: Jurkat cells; assay: Annexin-V/PI apoptosis assay; type: cell-based, human; details: 50 nM, 24-72 h
How it was run: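 After treatment for different times, Jurkat cells are co-stained with annexin-V-FITC (per the kit instructions) and PI. They are analysed by flow cytometry with excitation at 488 nm and emission filters at 525 nm (FITC, green) and 585 nm (PI, red). Externalised phosphatidylserine is scored as annexin-V positive cells.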

[6] = tested on: Jurkat cells; assay: Flow cytometric cell cycle analysis, Jurkat; type: cell-based, human
[7] = tested on: HUVECs expressing GFP; assay: Endothelial cell shape change assay; type: cell-based, human; details: 30 min after drug addition
How it was run: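 GFP-expressing HUVECs were grown in EGM-2 with endothelial cell growth supplement and seeded on collagen-coated slides 1 day before assay. Morphology and GFP fluorescence were imaged by confocal microscopy before and at several times after test compound addition. The GFP-positive cell area was quantified by image analysis.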

[8] = tested on: Jurkat cells; assay: Mitochondrial membrane potential; type: cell-based, human; details: 50 nM
How it was run: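 Mitochondrial potential is probed with the lipophilic cation JC-1. After different treatment times, cells are pelleted and resuspended in HBSS containing 1 µM JC-1, held for 10 min at 37 °C, then spun and resuspended in HBSS. Polarised mitochondria form aggregates with shifted emission. On depolarisation, JC-1 monomers emit at 530 nm.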

[9] = tested on: HeLa cells; assay: Flow cytometric cell cycle analysis, HeLa; type: cell-based, human; details: for G2/M cell population: 30 nM, 48 h, control 12%; for cell cycle effect in HeLa: 7 to 250 nM, 24 h
[10] = tested on: caspase-3 in Jurkat cells; assay: Caspase-3 activation by flow cytometry; type: cell-based, human; details: 50 nM, 24, 48, 72 h
How it was run: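 After different incubation times with test compound, cells are pelleted and fixed in Cytofix buffer for 20 min, then washed with Perm/Wash. They are stained for 30 min with a FITC-conjugated antibody against the human active caspase-3 fragment, washed and analysed by flow cytometry. Results are given as percentage of caspase-3 active fragment positive cells.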

Compound `COc1ccc(/C=C\c2cc(OC)c(OC)c(OC)c2)cc1O` [CA-4, combretastatin A-4, reference compound] has a pIC50 [1] of 6.43 to 8.40.
In the case of `COc1cc(-n2ncnc2-c2ccccc2)cc(OC)c1OC` [Compound 4a], the “antiproliferative activity (in words)” value [1] was “did not yield active compounds”.
In the case of `COc1cc(-n2ncnc2-c2ccc(F)cc2)cc(OC)c1OC` [Compound 4b], the “antiproliferative activity (in words)” value [1] was “did not yield active compounds”.
With `COc1cc(-n2ncnc2-c2cccc(F)c2)cc(OC)c1OC` [Compound 4c] the “antiproliferative activity (in words)” value [1] was “did not yield active compounds”.
In the case of `COc1cc(-n2ncnc2-c2ccc(Cl)cc2)cc(OC)c1OC` [Compound 4d], the “antiproliferative activity (in words)” value [1] was “did not yield active compounds”.
For `COc1cc(-n2ncnc2-c2ccc(Cl)c(Cl)c2)cc(OC)c1OC` [Compound 4f], the “antiproliferative activity (in words)” value [1] was “did not yield active compounds”.
For `COc1cccc(-c2ncnn2-c2cc(OC)c(OC)c(OC)c2)c1` [Compound 4i], the “antiproliferative activity (in words)” value [1] was “dramatic drop of potency; also recorded: inactivity”.
With `COc1ccccc1-c1ncnn1-c1cc(OC)c(OC)c(OC)c1` [Compound 4j] the “antiproliferative activity (in words)” value [1] was “dramatic drop of potency”.
`CCOc1ccc(-c2ncnn2-c2cc(OC)c(OC)c(OC)c2)cc1` [Compound 4l, 1-(3,4,5-Trimethoxyphenyl)-5-(4-ethoxyphenyl)-1H-1,2,4-triazole] was tested, and the Bcl-2 expression [2] was “decreased expression of Bcl-2”, the PARP cleavage [2] was “extensive formation of the typical 89 kDa fragment of PARP” and the “effect on vascular sprouts from chick aortic ring” value [3] was “disrupted formation of vascular sprouts”. The ROS production [4] was “induced the production of large amounts of ROS”, the “induction of apoptosis (annexin-V positive cells)” value [5] was “significant induction of apoptotic cells after 24 h” and the “cell cycle effect in Jurkat” value [6] was “significant block in the G2/M phase”. The “lowest concentration causing HUVEC retraction and membrane blebs” value [7] was 0.5 µM, the “mitochondrial transmembrane potential (JC-1)” value [8] was “depolarization of the mitochondrial membrane potential” and the G2/M cell population [9] was “over 70%”. For the same compound, the “cell cycle effect in HeLa” value [9] was “clear G2/M arrest pattern in a concentration-dependent manner” and the caspase-3 activation [10] was “activation of caspase-3 in a time-dependent manner”.
`CCOc1cccc(-c2ncnn2-c2cc(OC)c(OC)c(OC)c2)c1` [Compound 4m] was tested, and the “antiproliferative activity (in words)” value [1] was “inactivity”.
In the case of `CCOc1ccc(-c2ncnn2-c2cc(OC)c(OC)c(OC)c2)cc1Cl` [Compound 4o, 5-(3-Chloro-4-ethoxyphenyl)-1-(3,4,5-trimethoxyphenyl)-1H-1,2,4-triazole], the Bcl-2 expression [2] was “decreased expression of Bcl-2”, the PARP cleavage [2] was “extensive formation of the typical 89 kDa fragment of PARP” and the ROS production [4] was “induced the production of large amounts of ROS”. For the same compound, the “induction of apoptosis (annexin-V positive cells)” value [5] was “significant induction of apoptotic cells after 24 h”, the “cell cycle effect in Jurkat” value [6] was “significant block in the G2/M phase” and the “mitochondrial transmembrane potential (JC-1)” value [8] was “depolarization of the mitochondrial membrane potential”. The pIC50 [1] was 7.70 to 8.52, the G2/M cell population [9] was “over 70%” and the “cell cycle effect in HeLa” value [9] was “clear G2/M arrest pattern in a concentration-dependent manner”. The caspase-3 activation [10] was “activation of caspase-3 in a time-dependent manner”.
`COc1cc(-n2ncnc2-c2cccc([N+](=O)[O-])c2)cc(OC)c1OC` [Compound 4r] was tested, and the “antiproliferative activity (in words)” value [1] was “did not yield active compounds”.

Reference: publication PMC2887662 (Journal of medicinal chemistry, 2010)
